SENP8 block-1: blocks human SENP8 cleavage of Nedd8 substrate; inhibition, % at 20 µM; recombinant SENP8, Nedd8 substrate fluorescence; actives 0.64% (n = 360,000); in the data active = inhibition mostly above about 40%, no sharp cut-off; inactive = mostly below about 27%
SENP8 block-2: SENP8 protease inhibition | actives 1.2% (n = 330,000) | inhibition, % at 10 µM | purified SENP8, Z-RLRGG-aminoluciferin cleavage, luminescence | Q96LD8; in the data active = inhibition above about 50%
UBC13 inh: human UBC13 polyubiquitination inhibition | inhibition, % at 20 µM | AID 485273 | UBC13 polyubiquitin chain formation, TR-FRET | actives 0.47% (n = 330,000); in the data active = inhibition above about 45%, passing the limit was not always enough
Target sequence (P61088 whole entry, looked up): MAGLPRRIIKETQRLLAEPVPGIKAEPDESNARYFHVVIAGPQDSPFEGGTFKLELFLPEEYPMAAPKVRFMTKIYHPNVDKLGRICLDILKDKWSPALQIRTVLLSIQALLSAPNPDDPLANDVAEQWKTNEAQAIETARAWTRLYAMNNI
Apaf-1 inh: human Apaf-1 inhibition. O14727. reconstituted apoptosome caspase-3 activity, DEVD-Rh110 fluorescence. inhibition, % at 20 µM. actives 0.71% (n = 330,000); active = inhibition of at least 40% at 20 µM;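 note: plate controls were DMSO wells for no effect and DEVD-CHO caspase inhibitor wells for full effect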
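Assay system – apoptosome proteins · Medium – Hepes buffer, pH 7.5 · Also added – cytochrome c with DEVD-Rh110 · Timing – 30 min compound preincubation, 50 min activation, room temperature · Detection – Rh110 fluorescence, excitation 480 nm, emission 540 nm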
SENP7 inh: blocks the human protease SENP7. Q9BQF6. recombinant SENP7, Z-RLRGG-aminoluciferin luminescence, 40 min. inhibition, % at 5 µM. actives 1.5% (n = 330,000);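 active = inhibition above about 50% at the single test dose, limit read from the data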;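 note: plate controls were DMSO with enzyme for no effect and no enzyme buffer wells for full effect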
SENP6 block: SENP6 protease inhibition; Q9GZR1; Recombinant SENP6 catalytic domain, aminoluciferin luminescence; inhibition, % at 10 µM; actives 1.8% (n = 330,000);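 active = inhibition above about 50% at the single tested dose, limit read from the data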;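 note: plate controls were DMSO wells with enzyme for no effect and DMSO wells lacking enzyme for full effect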
Target sequence (Q9GZR1 628-1112 limits assumed): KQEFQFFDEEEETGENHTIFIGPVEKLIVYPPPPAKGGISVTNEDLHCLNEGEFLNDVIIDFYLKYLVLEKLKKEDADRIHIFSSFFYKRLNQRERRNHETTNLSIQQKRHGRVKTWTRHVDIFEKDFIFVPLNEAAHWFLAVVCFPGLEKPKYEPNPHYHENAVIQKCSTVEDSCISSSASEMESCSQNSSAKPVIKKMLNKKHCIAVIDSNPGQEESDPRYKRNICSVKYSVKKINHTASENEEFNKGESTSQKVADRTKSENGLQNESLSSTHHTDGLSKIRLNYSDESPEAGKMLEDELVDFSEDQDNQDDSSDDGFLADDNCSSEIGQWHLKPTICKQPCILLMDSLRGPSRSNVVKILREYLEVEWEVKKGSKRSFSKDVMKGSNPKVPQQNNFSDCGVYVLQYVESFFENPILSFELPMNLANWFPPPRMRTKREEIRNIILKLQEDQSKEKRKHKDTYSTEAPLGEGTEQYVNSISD
Starred values were filed as active, the others as inactive; i = inactive; · = no result given. Sampled rows, rich in hits. Any-hit rate of the full collection: about 3%.

SMILES | SENP8 block-1 | SENP8 block-2 | UBC13 inh | Apaf-1 inh | SENP7 inh | SENP6 block
COC/C=C/C1=CC2=CC(=O)C(C)(OC(=O)c3cnc4ccccc4n3)C(=O)C2=CN1CC1CC1 (centres undefined) | 44* | -3 | -62 | 27 | 18 | 8
Cc1c(NC(=O)c2cccs2)cccc1NC(=O)c1cccs1 | -5 | -4 | -8 | 4 | 14 | -3
Cc1cc(O)ccc1N/C=C/c1onc(C)c1[N+](=O)[O-] | 26 | 47 | -121 | -4 | 97* | 87*
Cc1cc(C)c(C#N)c(N2CCCC(C(N)=O)C2)n1 (centres undefined) | i | -8 | 11 | 9 | -9 | -10
O=C(CCN1C(=O)CSc2ccccc21)Nc1ccc(OC(F)(F)F)cc1 | 4 | 8 | 4 | 11 | -2 | 0
Cc1ccc(NC(=O)Nc2ccccc2C(N)=O)cc1 | -41 | 89* | 5 | -4 | 96* | 95*
COc1cccc(NC(=O)Cn2nnc(C(=O)Nc3ccccc3)c2N)c1 | 25 | 3 | 6 | -6 | 1 | 2
CCCc1ccc(C(=O)NC(=O)c2ccccc2O)cc1 | 6 | 62* | 8 | -25 | 21 | 73*
N#C/C(=C\c1ccccc1O)C(=O)Nc1cccnc1 | 3 | 51* | -12 | -1 | 75* | 77*
COc1ccccc1Nc1nc(-c2sc(NC(=O)c3ccccc3)nc2C)cs1 | -200 | 22 | 30 | -4 | 10 | 33
O=c1c2ccccc2cnn1CCOc1ccccc1 | 8 | 92* | 5 | 6 | 93* | 92*
O=C1NC[C@@H](CCCCN2C[C@H](Cc3ccccc3)N(Cc3ccccc3)C(=O)C2=O)N(Cc2ccccc2)C1=O | 14 | · | · | · | · | ·
CCc1c(O)nc2sc3ccccc3n2c1=O | 40* | 1 | -8 | -14 | 0 | -3
CCN(C(=O)C(C)N1C(=O)/C(=C/c2ccco2)SC1=S)C1CCS(=O)(=O)C1 (centres undefined) | 48* | 11 | -30 | 25 | 1 | 14
COc1ccc(NS(=O)(=O)c2cc([N+](=O)[O-])ccc2N/N=C\c2c(C)[nH]c3ccccc23)cc1 | 47* | 16 | -241 | 21 | 4 | -1
O=S(=O)(c1ccc(Cl)c(C(F)(F)F)c1)N1CCN(CC(O)COc2ccccc2F)CC1 (centres undefined) | 19 | 3 | 7 | 31 | 3 | -18
O=C(Cn1cc(SCc2ccccc2Cl)c2ccccc21)N1CCOCC1 | 11 | 43 | 13 | 6 | 40 | 75*
O=C(COc1ccc(F)cc1)NN1C(=O)CSC1=S | 10 | -5 | -17 | 12 | -12 | -6
N=C1C=CC=C2C1=NC1(CCCCC1)N2O | 36* | 10 | -74 | 6 | 1 | 11
CCC1=NNc2cccc3c(OC)ccc1c23 | · | 8 | -64 | 52* | 8 | 10
COC(=O)CCC(=O)OC1(C)C(=O)C2=CN(CC(C)C)C(c3ccc(OC)cc3)=CC2=C(Br)C1=O (centres undefined) | · | 10 | -97 | 52* | 0 | 34
CCCOC1CCCN(C(=O)c2ccc(OC)c(OC3CCN(C(C)C)CC3)c2)C1 (centres undefined) | 7 | 1 | 2 | -3 | -4 | 5
Oc1ccc(N=Nc2ccccc2-c2nn[nH]n2)c(O)c1 | 16 | -4 | -99 | 12 | -5 | 5
C/C=C(\C)C(=O)NCCN1C2=NC[C@@H](Cc3ccccc3)N2C[C@H]1Cc1ccc(O)cc1 | 19 | 0 | 21 | 13 | 10 | -5
CN(C)CCCN(C(=O)c1ccc([N+](=O)[O-])s1)c1nc2cc3c(cc2s1)OCCO3 | 19 | 55* | 10 | 17 | 5 | 47
SMILES | SENP8 block-1 | SENP8 block-2 | UBC13 inh | Apaf-1 inh | SENP7 inh | SENP6 block
O=C1C=C(O)CC(c2ccc(Cl)c(Cl)c2)C1 (centres undefined) | 16 | 9 | 3 | -4 | 6 | 16
CCOc1ccc(/C=C2\SC(=S)N(NS(=O)(=O)c3ccc(C)cc3)C2=O)cc1OC | 43* | -4 | 3 | 10 | -8 | -10
CCOC(=O)N1CCN(C2=C(NS(=O)(=O)c3ccc(Br)cc3)C(=O)c3ccccc3C2=O)CC1 | 54* | · | · | · | · | ·
Cc1ccc(S(=O)(=O)NCC(=O)NCC(=O)N2CCC(C)CC2)cc1 | 7 | -3 | 6 | -16 | 3 | 4
CCN1C(=O)C(=CC=CN(C)c2ccccc2)SC1=S | 62* | · | · | · | · | ·
CC(=O)Nc1cccc(NC(=O)Nc2ccc(F)cc2F)c1 | 10 | -16 | -9 | 4 | -6 | -19
COc1ccc(C2C(=O)N(C3CCCCC3)CC(=O)N2Cc2ccc3c(c2)OCO3)cc1 (centres undefined) | 18 | -6 | -6 | 8 | -1 | 100*
C/C(=N\Nc1ccc(C#N)cc1[N+](=O)[O-])c1ccc(O)cc1 | 44* | 0 | -45 | -15 | -3 | -18
Cc1ccc(NC(=O)c2ccc3ccccc3n2)cc1S(=O)(=O)N(C)C | 10 | -1 | 0 | -7 | -7 | -24
COc1cc(/C=C2\SC(=O)NC2=O)ccc1Oc1ccc([N+](=O)[O-])cc1[N+](=O)[O-] | 17 | -3 | -15 | -7 | 5 | 5
CCOc1ccccc1NC(=O)c1cc(-c2ccncc2)nc2c(Cl)cccc12 | 6 | · | · | · | · | ·
CC1=NN(c2ccc(Cl)cc2)C(=O)C1C(c1cccc(O)c1)c1c(C)[nH]n(-c2ccc(Cl)cc2)c1=O (centres undefined) | 23 | 12 | -28 | 85* | 41 | 47
CSC(=S)NCc1cccnc1 | 6 | -5 | -2 | -18 | 4 | -1
Cc1nn(-c2ccccn2)c2c1C(=O)C(Br)CC2 (centres undefined) | 66* | · | · | · | · | ·
CC1(C)CC(=O)C2=C(C1)Nc1ccccc1NC2c1ccc([N+](=O)[O-])cc1 (centres undefined) | 15 | -11 | -19 | 1 | -5 | -13
CCC(=O)c1ccc(OCC(=O)OCC(=O)Nc2cccc(S(=O)(=O)N3CCCC3)c2)cc1 | 6 | -2 | 8 | 2 | -1 | -9
O=C1c2ccccc2C(=O)c2c(NCc3cccnc3)cccc21 | 19 | -9 | -125 | -6 | 1 | -14
COc1cc2c(cc1OC)C(c1ccc(-c3cc(Cl)ccc3Cl)o1)=NCC2 | i | 4 | 6 | 32 | 6 | -4
Cc1nc2sc(-c3ccccc3)cc2c(=O)n1N | -58 | 96* | -5 | -13 | 99* | 95*
O=C(Oc1cccc(-n2cnnn2)c1)c1ccccc1Cl | 0 | -11 | 2 | -7 | 4 | -19
COc1ccc(C2c3[nH]c4ccccc4c3C[C@H]3C(=O)N(c4ccccc4C(=O)N4CCC[C@@H]4C(=O)O)C(=O)N23)cc1 (some centres undefined) | 23 | -7 | -17 | 1 | 13 | -9
COc1cccc(/C=C2\SC(=S)N(CCCC(=O)N3CCCC3)C2=O)c1 | 12 | 48 | 7 | 22 | 65* | 78*
Cc1nnc2c3ccccc3ccn12 | 4 | · | · | · | · | ·
Nc1[nH]n(-c2ccccc2)c(=O)c1N=Nc1ccc2ncsc2c1 | 56* | -1 | -108 | 14 | -6 | 11
N#Cc1cc2c(nc1SCc1nc3ccccc3[nH]1)CCC2 | · | 54* | 8 | 5 | 12 | 81*
COc1cc(NC(=O)CN(c2ccc(C)cc2)S(=O)(=O)c2c(C)noc2C)cc(OC)c1 | 20 | 6 | -8 | 14 | 3 | -5

Source: PubChem
